Assay [1] is described as follows: Cell growth inhibition of MXT-ER+ breast cancer cells at a dose of 8 mg. Particulars: Mus musculus; Cancer cell lines. In kind it is functional. In outline: (§1)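 Hormone-dependent MXT mammary carcinoma (ER+) model. Equimolar doses (2 × 10⁻⁵ M/kg) were given sc three times weekly (Mon, Wed, Fri) as a solution or suspension in polyethylene glycol 400/H₂O (1:1); some agents were given in olive oil. Median tumor weight was taken at the end of 6 weeks of therapy and given as T/C %. Significance was tested by the Wilcoxon-Mann-Whitney U test.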

For assay [2], the species on record is Mus musculus. Description: Uterotrophic effect in BDF1 mouse measured as([weight of uterus (mg)/body weight (g)] *100). In kind it is functional. In outline: (§2)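 Female BDF1 mice carrying MXT ER+ mammary carcinoma were dosed in olive oil, sc, three times a week, for 6 weeks. At the end of therapy, uterotropic effect = [uterus dry weight (mg)/body weight (g)] × 100, given as mean ± SD and as T/C % versus control. Significance was by the U test.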

The species named for assay [3] is Mus musculus. Nature of the assay: Uterotrophic effect in BDF1 mouse at a dose of 8 mg. It is filed as functional, Uterus. In outline: (§3)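 Uterus of BDF1 mice in the MXT ER+ study. Equimolar dosing at 2 × 10⁻⁵ M/kg, sc in olive oil three times a week (Mon/Wed/Fri). Uterine response = [uterus dry weight (mg)/body weight (g)] × 100, determined at the end of the 6-week therapy; U test.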

For assay [4], the species on record is Mus musculus. Description: Median tumor weight of MXT ER+ (mammary carcinoma) determined at the end of 6 week therapy at a dose of 8 mg. It is filed as functional. In outline: (§4)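 BDF1 mice with hormone-dependent MXT mammary carcinoma (ER+). Equimolar dosing at 2 × 10⁻⁵ M/kg, given sc in olive oil three times a week (Mon/Wed/Fri) for 6 weeks. Median tumor weight was taken at the end of therapy and compared with controls by the Wilcoxon–Mann–Whitney U test.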

Assay [5] concerns Mus musculus. Nature of the assay: Median tumor weight of MXT (mammary carcinoma) ER+ determined at the end of 6 week therapy at a dose of 11.3 mg/kg. In kind it is functional, organism-based. Further details: dose 11.3 mg/kg. In outline: as §1
In assay [6] the test system is MDA-MB-231. Description: Incorporation of [3H]- thymidine into hormone independent MDA-MB-231 breast cancer cells. It is filed as functional, cell-based. The following applies: Homo sapiens.
In assay [7] the test system is Mus musculus. Description: Uterotrophic effect in BDF1 mouse at a dose of 11.3 mg/kg. It is filed as functional, organism-based. More on the design: dose 11.3 mg/kg. Particulars: Uterus. In outline: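 Uterus of BDF1 mice in the MXT ER+ study. Equimolar dosing at 2 × 10⁻⁵ M/kg, sc in PEG 400/H₂O 1:1 three times a week (Mon/Wed/Fri). Uterine response = [uterus dry weight (mg)/body weight (g)] × 100, determined after 6 weeks of therapy; U test.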

Assay [8] relates to MCF7S. Nature of the assay: Cell growth inhibition in hormone dependent MCF 7 breast cancer cells. In kind it is functional, cell-based. The following applies: Homo sapiens.
The subject of assay [9] is MDA-MB-231. Description: Cell growth inhibition in hormone independent MDA-MB-231 breast cancer cells. In kind it is functional, cell-based. The following applies: Homo sapiens.
Assay [10] in a line: Cell growth inhibition MXT-ER- breast cancer cells at a dose of 11.3 mg/kg. In kind it is functional, organism-based. More on the design: dose 11.3 mg/kg. The following applies: Mus musculus, Cancer cell lines. In outline:
(§5)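 Hormone-independent MXT mammary carcinoma (ER−) in mice. Equimolar doses (2 × 10⁻⁵ M/kg) were given sc three times a week (Mon, Wed, Fri) in polyethylene glycol 400/H₂O (1:1), or in olive oil for some agents. Median tumor area was measured at the end of a 2-week therapy and expressed as T/C %.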

The subject of assay [11] is MCF7S. Nature of the assay: Incorporation of [3H]- thymidine in hormone dependent MCF-7 breast cancer cells. In kind it is functional, cell-based. The following applies: Homo sapiens.
In assay [12] the test system is MDA-MB-231. Nature of the assay: Incorporation of [3H]- thymidine in hormone independent MDA-MB-231 breast cancer cells. In kind it is functional, cell-based. Particulars: Homo sapiens.
The nature of assay [13]: Cell growth inhibition MXT-ER+ breast cancer cells at a dose of 11.3 mg/kg. In kind it is functional, organism-based. More on the design: dose 11.3 mg/kg. Particulars: Mus musculus, Cancer cell lines. In outline:
as §1

The species named for assay [14] is Rattus norvegicus. Nature of the assay: No. of tumors occurring at a dose of 1.9 mg in DMBA - induced hormone dependent mammary carcinoma in rat. In kind it is functional. In outline:
(§6)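 DMBA-induced, hormone-dependent mammary carcinoma in Sprague-Dawley rats. Dose is per kg body weight per day, given three times a week, sc, as suspension or solution in polyethylene glycol 400/H2O 1:1, for 4 weeks. Tumors were counted at start (B) and as new tumors (NT). Outcomes were scored as % complete remission (not palpable), partial remission, no change and progression, with % change in tumor area.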

Assay [15] is filed under the species Rattus norvegicus. Description: Percent change of tumor area at 28 day of therapy at a dose of 1.9 mg in DMBA - induced hormone dependent mammary carcinoma in rat. It is filed as functional. In outline: as §6
Assay [16] relates to Mus musculus. Description: Uterotrophic effect in BDF1 mouse at a dose of 0.6 mg/kg (1.5*10e-6 M/kg). It is filed as functional, Uterus. In outline:
as §2

Assay [17] is filed under the species Rattus norvegicus. Description: Percent of tumors with complete remission at a dose of 1.9 mg in DMBA - induced, hormone dependent mammary carcinoma in rat. In kind it is functional. In outline:
as §6

Assay [18] is filed under the species Rattus norvegicus. Nature of the assay: Percent of tumors with no change at a dose of 1.9 mg in DMBA - induced hormone dependent mammary carcinoma in rat. In kind it is functional. In outline: as §6
The species named for assay [19] is Rattus norvegicus. Description: Percent of tumors with progression at a dose of 1.9 mg in DMBA - induced hormone dependent mammary carcinoma in rat. It is filed as functional. In outline: as §6
Assay [20] is filed under the species Rattus norvegicus. Description: Percent of tumors with partial remission at a dose of 1.9 mg in DMBA - induced, hormone dependent mammary carcinoma in rat. It is filed as functional. In outline: as §6
Assay [21] can be described thus: Median tumor weight of MXT ER+ determined at the end of 6 week therapy at a dose of 0.6 mg/kg (1.5*10e-6 M/kg). It is filed as functional, Mus musculus. In outline: (§7)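 MXT mammary carcinoma (hormone-dependent, ER+) in BDF1 mice. Doses given in olive oil, sc, three times a week, for 6 weeks. Median tumor weight was measured at the end of therapy and expressed as T/C %. Significance was by the Wilcoxon-Mann-Whitney U test.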

A short description of assay [22]: Median tumor weight of MXT ER+ (mammary carcinoma) determined at the end of 6 week therapy at a dose of 0.6 mg/kg (1.5*10e-6 M/kg). In kind it is functional, Mus musculus. In outline: as §7
A short description of assay [23]: Median tumor weight of MXT ER+ determined at the end of 6 week therapy at a dose of 5.3 mg/kg (1.4*10e-5 M/kg). In kind it is functional, Mus musculus. In outline:
as §7

Assay [24] in a line: Cell growth inhibition of MXT-ER+ breast cancer cells at a dose of 5.3 mg/kg ([…]). In kind it is functional, organism-based. More on the design: dose 5.3 mg/kg. The following applies: Mus musculus, Cancer cell lines. In outline:
as §7

In assay [25] the test system is Mus musculus. Nature of the assay: Uterotrophic effect in BDF1 mouse at a dose of 1.8 mg/kg (4.6 *10e-6 M/kg). In kind it is functional, Uterus. In outline: as §2
The species entered for assay [26] is Rattus norvegicus. Description: Percent change of in body weight at 7 day of therapy at a dose of 1.9 mg in DMBA - induced hormone dependent mammary carcinoma in rat. In kind it is functional.
A short description of assay [27]: Cell growth inhibition of MXT-ER+ breast cancer cells at a dose of 1.8 mg/kg (4.6 *10e-6 M/kg). Particulars: Mus musculus, Cancer cell lines. In kind it is functional, organism-based. Further details: dose 1.8 mg/kg. In outline: as §7
Assay [28] is filed under the species Rattus norvegicus. Nature of the assay: No. of tumors at the beginning of the test at dose of 1.9 in DMBA - induced, hormone dependent mammary carcinoma in 8 rat. In kind it is functional. In outline: as §6
Assay [29] in a line: Cell growth inhibition of MXT-ER+ breast cancer cells at a dose of 0.6 mg/kg (1.5*10e-6 M/kg). In kind it is functional, organism-based. Further details: dose 0.6 mg/kg. Particulars: Mus musculus, Cancer cell lines. In outline:
as §7

Assay [30] is described as follows: Cell growth inhibition MXT-ER- breast cancer cells at a dose of 12.9 mg/kg. In kind it is functional, organism-based. Particulars: Mus musculus, Cancer cell lines. More on the design: dose 12.9 mg/kg. In outline: as §5
Assay [31] can be described thus: Cell growth inhibition MXT-ER+ breast cancer cells at a dose of 12.9 mg/kg. In kind it is functional, organism-based. Further details: dose 12.9 mg/kg. Particulars: Mus musculus, Cancer cell lines. In outline: as §1
The subject of assay [32] is Mus musculus. Description: Median tumor weight of MXT (mammary carcinoma) ER+ determined at the end of 6 week therapy at a dose of 12.9 mg/kg. It is filed as functional, organism-based. More on the design: dose 12.9 mg/kg. In outline: as §4
For assay [33], the system named is Mus musculus. Description: Uterotrophic effect in BDF1 mouse at a dose of 12.9 mg/kg. In kind it is functional, organism-based. Further details: dose 12.9 mg/kg. Particulars: Uterus. In outline:
as §3

Several values for one entry are separate records, joined by “and”; a condition that tells them apart may be missing. Equal values may be shown once.

For `CC/C(=C(\c1ccccc1)c1ccc(OCCN(C)C)cc1)c1ccccc1` [TAMOXIFEN], the T/C in [1] came to 3%; in the assay filed under Mus musculus [3], 80%. The Effect in the assay filed under Mus musculus [2] is on record as 72.3. Besides, the Med tumor weight in the assay listed under Mus musculus [4] came to 16 mg.
For meso-2-PtCl2(2-6-(CH3)2), the Med tumor weight with Mus musculus [5] came to 40 mg. Besides, the ED50 with MDA-MB-231 [6] came to 2700 nM; in the assay with MCF7S [8], 3100 nM; in the assay on MDA-MB-231 [9], 2700 nM; in the assay with MCF7S [11] it was 900 nM. In addition, the T/C is 96% in the assay on Mus musculus [7]; 17% in the assay with MCF7S [8]; 34% in the assay on MDA-MB-231 [9]; 63% in [10]; 4% with MCF7S [11]; 28% with MDA-MB-231 [12]. Moreover, the T/C in assay [13] amounted to 9%. In the assay filed under Mus musculus [2], the Effect was determined as 86.6.
Turning to `NC(c1c(Cl)cc(O)cc1Cl)C(N)c1c(Cl)cc(O)cc1Cl` (configuration not stated), the No. of tumors in the assay filed under Rattus norvegicus [14] came to 3; in the assay listed under Rattus norvegicus [28], 26. Also, the figures for the Change in the assay filed under Rattus norvegicus [15] and in the assay filed under Rattus norvegicus [26] were 154% and -1.5%, respectively. Also, the Effect in the assay listed under Mus musculus [2] was 134 and 201. In addition, the T/C in the assay on Mus musculus [16] is less than 158%; in assay [24] it was less than 12%; in the assay with Mus musculus [25], 239%; in assay [27], less than 12%; in assay [29], less than 18%. Also, the Tumors turned out to be 11% in the assay filed under Rattus norvegicus [17], 7% in the assay filed under Rattus norvegicus [18], 78% in the assay listed under Rattus norvegicus [19] and 4% in the assay listed under Rattus norvegicus [20]. Also, the values for the Med tumor weight in [21], in assay [22] and in assay [23] were 62.5 mg, 91.5 mg and 61 mg, respectively.
Turning to meso-3-PtCl2(2-CF3), the T/C in [30] was found to be 72%; in the assay with MCF7S [8], 61%; in the assay on MDA-MB-231 [9], 46%; in assay [31], 78%; in the assay with MCF7S [11], 27%; in the assay with Mus musculus [33], 100%. In the assay with MDA-MB-231 [12], this compound displayed a T/C of 36%. In addition, in the assay listed under Mus musculus [2], the Effect stood at 70.9. The ED50 in the assay on MCF7S [8] came to 5100 nM; in the assay with MDA-MB-231 [9] it was 4000 nM; in the assay with MCF7S [11] it was 2200 nM; in the assay on MDA-MB-231 [12], 3200 nM. This compound also yielded a Med tumor weight with Mus musculus [32] of 422 mg.

The record behind these values is ChEMBL document CHEMBL1123966, “Ring-substituted [1,2-bis(4-hydroxyphenyl)ethylenediamine]dichloroplatinum (II) complexes: compounds with a selective effect on the hormone-dependent mammary carcinoma” (1988).
